Source: ChEMBL document CHEMBL5653617, “Inhibition of BRD4 attenuates tumor cell self-renewal and suppresses stem cell signaling in MYC driven medulloblastoma” (Oncotarget, 2014)
The source made the active and inactive calls.

Experiments:
Daoy [1] = assay: Antitumor activity against human Daoy cells xenografted in athymic nude mice assessed as inhibition of proliferation at 50 mg/kg, ip measured after 5 days by Ki67 staining based analysis; assay type: functional, organism-based; details: time 5.0 day
Procedure, shortened: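 Daoy cells (1.0×10^7 in PBS) injected into the flank of athymic nude mice. Once tumors were palpable, drug given 50 mg/kg i.p. with DMSO as vehicle control. Animals were sacrificed after a 5-day treatment. Tumors were assessed by Ki67 IHC and by senescence-associated β-galactosidase staining.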

D458 Med [2] = assay: Inhibition of colony formation in human D458 Med cells at 100 to 300 nM incubated for 8 to 11 days by NBT staining based methyl cellulose colony growth assay; assay type: functional, cell-based; details: dose 100-300 nM, time 8-11 day
Procedure, shortened: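 500 cells/well suspended in DMEM with methyl cellulose (1.3% final) containing 150 or 300 nM drug or DMSO, plated in triplicate. Colonies formed over 8–11 days, then stained with NBT (1 mg/ml) for 24 h at 37 °C. Colonies of ≥50 cells counted.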

Daoy [3] = assay: Induction of cell cycle arrest in human Daoy cells assessed as accumulation of cells at G1 phase at 300 nM incubated for 48 hrs by flow cytometry analysis (reference value: 50.67 +/- 3.19%); assay type: functional
D425 Med = assay: Induction of cell cycle arrest in human D425 Med cells assessed as S phase cells at 300 nM incubated for 48 hrs by flow cytometry analysis (reference value: 28.96 +/- 0.89%); assay type: functional
D283 Med [4] = assay: Induction of cell cycle arrest in human D283 Med cells assessed as S phase cells at 300 nM incubated for 48 hrs by flow cytometry analysis (reference value: 19.88 +/- 1.26 %); assay type: functional
Daoy [5] = assay: Induction of cell cycle arrest in human Daoy cells assessed as G2/M phase cells at 300 nM incubated for 48 hrs by flow cytometry analysis (reference value: 33.94 +/- 1.46%); assay type: functional
D283 Med [6] = assay: Induction of cell cycle arrest in human D283 Med cells assessed as G2/M phase cells at 300 nM incubated for 48 hrs by flow cytometry analysis (reference value: 55.70 +/- 1.50 %); assay type: functional
D458 Med [7] = assay: Induction of cell cycle arrest in human D458 Med cells assessed as G2/M phase cells at 300 nM incubated for 48 hrs by flow cytometry analysis (reference value: 18.72 +/- 2.62%); assay type: functional
Daoy [8] = assay: Suppression of human Daoy cells self-renewal cultured in serum free condition assessed as reduction in formation of new neurosphere at 300 nM; assay type: functional, cell-based
Procedure, shortened: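 Cells grown as neurospheres in serum-free medium for 48 h, dissociated, and seeded in a limiting dilution from 1000 to 1 cell/well, with 300 nM drug or DMSO. After 7 days in serum-free culture, neurospheres per well counted and plotted against cells seeded.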

Daoy [9] = assay: Induction of senescence in human Daoy cells assessed as increase in p16 mRNA expression at 300 nM by RT-qPCR analysis; assay type: functional, cell-based
Procedure, shortened: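 Cells treated with 300 nM drug or DMSO. p16, p21 and p27 mRNA measured by TaqMan qPCR with ΔΔCt quantitation, in triplicate.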

Daoy [10] = assay: Induction of senescence in human Daoy cells assessed as increase in p21 protein expression at 300 nM by immunoblot analysis; assay type: functional, cell-based
Procedure, shortened: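 Protein lysates prepared in RIPA buffer with protease inhibitors. Standard western blot with HRP-conjugated secondary antibodies and chemiluminescent detection.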

Daoy [11] = assay: Inhibition of E2F1 activity in human Daoy cells at 100 to 300 nM by luciferase based reporter assay; assay type: functional, cell-based; details: dose 100-300 nM
Procedure, shortened: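 Cignal pathway reporter system using an E2F1-responsive luciferase reporter. Cells seeded in 24-well plates and transfected with Surefect. DMSO or drug added 8 h later, then incubated a further 24 h before luciferase readout.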

Daoy [12] = assay: Antitumor activity against human Daoy cells xenografted in athymic nude mice assessed as reduction in tumor growth at 50 mg/kg, ip administered 5 days a week for 4 weeks and measured after 20 days; assay type: functional, organism-based; details: time 48.0 day
Procedure, shortened: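 Daoy cells (1.0×10^7 in PBS) injected into the flank of athymic nude mice. Dosing began once tumors were palpable, at a mean of 52 days post inoculation. 50 mg/kg i.p. or DMSO vehicle given 5 days/week for 4 weeks, n=10, with tumors followed a further 20 days. Volume by caliper as π/6 × L × W × H. Body weight recorded 3 times weekly.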

Daoy [13] = assay: In vivo inhibition of BRD4 in athymic nude mouse xenografted with human Daoy cells assessed as reduction in SOX2 mRNA expression in tumor at 50 mg/kg, ip measured after 5 days by RT-qPCR analysis; assay type: functional, organism-based; details: time 5.0 day
Procedure, shortened: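 Xenograft tumors from mice dosed 50 mg/kg i.p. or DMSO vehicle, n = 3 each. SOX2 mRNA measured by TaqMan qPCR with ΔΔCt quantitation, in triplicate.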

Medulloblastoma cell = assay: Cytotoxicity against patient-derived Medulloblastoma cells assessed as reduction in cell viability at 300 nM by LDH assay; assay type: functional, cell-based; details: Homo sapiens
Procedure, shortened: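 Primary tumor slices cultured as described and treated daily from day 5 with DMSO, 300 nM drug, or mitomycin C (50 ug/mL). Spent medium was collected at each change and stored at -80 °C. LDH activity was measured by kit and normalized to the mitomycin C treatment.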

Daoy [14] = assay: Downregulation of CDC25B gene expression in human Daoy cells at 300 nM by GSEA method; assay type: functional, cell-based
Procedure, shortened: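 Daoy cells treated with DMSO or 300 nM drug. RNA extracted and hybridized to Affymetrix HG-ST2.0 arrays. Analysis in R/Bioconductor with gene set enrichment analysis. Regulated transcripts defined as p < 0.05, FDR < 0.05, fold change < 0.67 (down) or > 1.5 (up).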

[15] = biological target: Bromodomain-containing protein 4 (Homo sapiens) (UniProt O60885); details: Daoy, dose 300.0 nM
[16] = biological target: Bromodomain-containing protein 4 (Homo sapiens) (UniProt O60885); details: D458 Med, dose 300.0 nM
[17] = biological target: Bromodomain-containing protein 4 (Homo sapiens) (UniProt O60885); details: Daoy, dose 300.0 nM; remark: listed apart in the source
[18] = biological target: Bromodomain-containing protein 4 (Homo sapiens) (UniProt O60885); details: Daoy, dose 300.0 nM; remark: listed apart in the source
[19] = biological target: Bromodomain-containing protein 4 (Homo sapiens) (UniProt O60885); details: D283 Med, dose 300.0 nM
[20] = biological target: Bromodomain-containing protein 4 (Homo sapiens) (UniProt O60885); details: D283 Med, dose 300.0 nM; remark: listed apart in the source
[21] = biological target: Bromodomain-containing protein 4 (Homo sapiens) (UniProt O60885); details: D458 Med, dose 300.0 nM; remark: listed apart in the source
[22] = biological target: Bromodomain-containing protein 4 (Homo sapiens) (UniProt O60885); details: D458 Med, dose 300.0 nM; remark: listed apart in the source
[23] = biological target: Bromodomain-containing protein 4 (Homo sapiens) (UniProt O60885); details: D458 Med, dose 300.0 nM; remark: listed apart in the source
[24] = biological target: Bromodomain-containing protein 4 (Homo sapiens) (UniProt O60885); details: D283 Med, dose 300.0 nM; remark: listed apart in the source

With `Cc1sc2c(c1C)C(c1ccc(Cl)cc1)=N[C@@H](CC(=O)OC(C)(C)C)c1nnc(C)n1-2` the Activity (Daoy [1]) was “Active”, the inhibition (D458 Med [2]) was “Active” and the Activity (Daoy [3]) was 79.416%. The Activity (D425 Med) was 28.636%, the Activity (D283 Med [4]) was 14.093% and the Activity (Daoy [5]) was 16.813%. The Activity (D283 Med [6]) was 53.216%, the Activity (D458 Med [7]) was 23.266% and the Activity (Daoy [8]) was “Active”. The Activity (Daoy [9]) was “Active”, the Activity (Daoy [10]) was “Active” and the inhibition (Daoy [11]) was “Active”. For the same compound, the Activity (Daoy [12]) was “Active”, the inhibition (Daoy [13]) was “Active” and the Activity (Medulloblastoma cell) was “inactive”. The Activity (Daoy [14]) was “Active”, the inhibition [15] was “Active” and the inhibition [16] was “Active”. For the same compound, the inhibition [17] was “Active”, the inhibition [18] was “Active” and the inhibition [19] was “Active”. For the same compound, the inhibition [20] was “Active”, the inhibition [21] was “Active” and the inhibition [22] was “Active”. The inhibition [23] was “Active” and the inhibition [24] was “Active”.
